Calls of active or inactive are those of the source. The calls are words filed in the database; no cut-off is given here.
Key:
[1] = system: HL-60; test: Effect on cell growth in human HL60 cells assessed as cell number per mL at 2 uM; format: functional; design: scale not given here
Outline: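 HL-60 cells in RPMI 1640 with 10% FBS and 2 mM glutamine, 37 °C, 5% CO2, doubling time about 24 h. Exposed 24 h to 2 µM compound diluted from DMSO into medium. Cells per mL counted with a Coulter counter.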

[2] = system: Cancer cell lines; test: Inhibition of human prostate cancer cells; format: functional; details: for TGI: read-out: pTGI (converted)
Outline: (§1)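 NCI 60-cell-line panel, with results grouped by tissue subpanel. Compounds dissolved in DMSO and tested at five 10-fold dilutions, top concentration 10^-4 M. Values given as -log molar concentration for 50% growth inhibition (pGI50), total growth inhibition (pTGI) and 50% cell kill (pLC50), with subpanel means calculated.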

[3] = system: Cancer cell lines; test: Inhibition of human colon cancer cells; format: functional; details: for TGI: read-out: pTGI (converted); outline: as §1
[4] = system: Cancer cell lines; test: Inhibition of human ovarian cancer cells; format: functional; details: for TGI: read-out: pTGI (converted); outline: as §1
[5] = system: Cancer cell lines; test: Inhibition of human breast cancer cells; format: functional; details: for TGI: read-out: pTGI (converted); outline: as §1
[6] = system: Melanoma cell; test: Inhibition of human melanoma cells; format: functional; details: for TGI: read-out: pTGI (converted); outline: as §1
[7] = system: HL-60; test: Induction of cell death in human HL60 cells at 2 uM by propidium iodide staining method; format: functional
Outline: (§2)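 HL-60 cells in RPMI 1640 with 10% FBS and 2 mM glutamine at 37 °C, 5% CO2, exposed for 24 h to compound diluted in medium from DMSO. Cells were counterstained with propidium iodide (5 µg/mL) for plasma membrane integrity and analysed by flow cytometry. The readout is the percentage of PI-positive cells.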

[8] = system: Cancer cell lines; test: Inhibition of human non-small cell lung cancer cells; format: functional; details: for TGI: read-out: pTGI (converted); outline: as §1
[9] = system: HL-60; test: Cell cycle arrest in human HL60 cells assessed as accumulation at G0/G1 phase at 2 uM; format: functional
Outline: (§3)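 HL-60 cells kept in RPMI 1640 with 10% FBS and 2 mM glutamine at 37 °C, 5% CO2. Treated 24 h at 2 µM from DMSO stock diluted in medium. Cells fixed in cold 70% ethanol and stained with propidium iodide 50 µg/mL plus RNAase 10 µg/mL for 30 min. DNA profiles read by flow cytometry on ≥10 000 cells, and phase percentages calculated.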

[10] = system: Leukemia cell; test: Inhibition of human leukemia cells; format: functional; details: for TGI: read-out: pTGI (converted); outline: as §1
[11] = system: HL-60; test: Cell cycle arrest in human HL60 cells assessed as accumulation at G2/M phase at 2 uM; format: functional; outline: as §3
[12] = system: HL-60; test: Cell cycle arrest in human HL60 cells assessed as accumulation at S phase at 2 uM; format: functional; outline: as §3
[13] = system: Cancer cell lines; test: Inhibition of human renal cancer cells; format: functional; details: for TGI: read-out: pTGI (converted); outline: as §1
[14] = system: Cancer cell lines; test: Inhibition of human CNS cancer cells; format: functional; details: for TGI: read-out: pTGI (converted); outline: as §1
[15] = target: T1, S-adenosylmethionine decarboxylase proenzyme (Homo sapiens) (UniProt P17707); test: Inhibition of human S-adenosyl methionine decarboxylase in HL60 cells at 1 to 100 uM; format: cell-based; details: HL-60
T1 sequence (whole entry): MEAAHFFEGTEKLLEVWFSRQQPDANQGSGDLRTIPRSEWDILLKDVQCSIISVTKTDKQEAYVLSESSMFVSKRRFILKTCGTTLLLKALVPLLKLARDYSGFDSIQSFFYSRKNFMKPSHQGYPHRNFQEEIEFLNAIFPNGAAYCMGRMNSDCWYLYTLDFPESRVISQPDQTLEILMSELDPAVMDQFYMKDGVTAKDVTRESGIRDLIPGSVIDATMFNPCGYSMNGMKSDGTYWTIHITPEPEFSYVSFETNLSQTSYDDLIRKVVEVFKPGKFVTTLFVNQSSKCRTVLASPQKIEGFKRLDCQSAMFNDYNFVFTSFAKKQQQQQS

[16] = system: HL-60; test: Disruption of mitochondrial membrane potential in human HL60 cells at 5 uM after 1 hr; format: functional, cell-based
Outline: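 HL-60 cells exposed to 5 µM for 1 h, then loaded with 40 nM DiOC6 for 40 min at 1 × 10⁶ cells/mL, 37 °C, in the dark. Mitochondrial membrane potential read by flow cytometry. Mean ± SEM of triplicate determinations.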

[17] = system: HL-60; test: Induction of cell death in human HL60 cells assessed as LDH release at 5 uM after 24 hrs; format: functional, cell-based
Outline: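 HL-60 cells exposed 24 h to 5 µM. Medium aliquots collected and LDH activity determined spectrophotometrically from NADH at 340 nm. One typical experiment shown, repeated at least twice.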

[18] = system: HL-60; test: Induction of apoptosis in human HL60 cells assessed as caspase activity after 4 hrs; format: functional, cell-based
Outline: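 HL-60 cells treated 4 h across a range of concentrations. DEVD-cleaving caspase (DEVDase) activity measured fluorimetrically in cell extracts. One typical experiment shown, repeated at least twice.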

[19] = system: HL-60; test: Effect on energy metabolism assessed as increase in AMP/ATP ratio in human HL60 cells at 5 uM after 3 hrs; format: functional, cell-based
Outline: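 HL-60 cells treated 3 h with 5 µM. Adenine nucleotide levels measured and the AMP/ATP ratio calculated from them. Mean ± SEM of triplicate determinations.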

[20] = system: HL-60; test: Induction of apoptosis in human HL60 cells assessed as chromatin condensation at 5 uM after 3 hrs; format: functional, cell-based
Outline: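 HL-60 cells on glass coverslips treated 3 h with 5 µM. Cells fixed in 4% paraformaldehyde in PBS and stained with Hoechst 0.1 µg/mL. Nuclear morphology (chromatin condensation, apoptotic bodies) scored by fluorescence microscopy. Experiment repeated at least twice.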

[21] = system: HL-60; test: Increase in peroxide formation in human HL60 cells at 5 uM after 3 hrs; format: functional, cell-based
Outline: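 Intracellular peroxides measured in HL-60 cells after 3 h at 5 µM. Cells incubated with 5 µM DCF-DA for 30 min at 37 °C, then read by flow cytometry. Mean ± SEM of triplicates.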

[22] = system: HL-60; test: Cell cycle arrest in human HL60 cells assessed as accumulation at G0/G1 phase at 10 uM; format: functional
Outline: (§4)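 HL-60 cells growing exponentially in RPMI 1640 with 10% FBS and 2 mM glutamine at 37 °C under 5% CO2. Compound was dissolved in DMSO, diluted in medium and applied for 24 h. Cells were fixed in cold 70% ethanol and stained with 50 µg/mL propidium iodide plus 10 µg/mL RNase for 30 min. DNA content was read by flow cytometry (≥10,000 cells) and the percentage of cells in each phase calculated.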

[23] = system: HL-60; test: Cell cycle arrest in human HL60 cells assessed as accumulation at G2/M phase at 10 uM; format: functional; outline: as §4
[24] = system: HL-60; test: Effect on cell growth in human HL60 cells assessed as cell number per mL at 10 uM; format: functional
Outline: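 HL-60 cells grown in RPMI 1640 with 10% FBS and 2 mM glutamine at 37 °C, 5% CO2 (doubling time about 24 h). Compound was taken from a DMSO stock, diluted in medium and applied for 24 h. Growth was assessed by Coulter cell counting, reported as cells/mL.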

[25] = system: HL-60; test: Induction of cell death in human HL60 cells at 10 uM by propidium iodide staining method; format: functional; outline: as §2
[26] = system: HL-60; test: Cell cycle arrest in human HL60 cells assessed as accumulation at S phase at 10 uM; format: functional; outline: as §4

Compound	Activity [1]	GI50 [2]	TGI [2]	GI50 [3]	TGI [3]	GI50 [4]	TGI [4]	GI50 [5]	TGI [5]	GI50 [6]	TGI [6]	Activity [7]	GI50 [8]	TGI [8]	Activity [9]	GI50 [10]	GI50 [13]	TGI [13]	GI50 [14]	TGI [14]	other results
Cc1cn2c(/C=N/NC(=N)NN)c(-c3ccc(Cl)c([N+](=O)[O-])c3)nc2s1	760	3390 nM	9.55 µM	955 nM	2.09 µM	1290 nM	3.72 µM	1550 nM	5.37 µM	1820 nM	4.57 µM	7.8%	2400 nM	9.77 µM	35%	6310 nM	3240 nM	8.51 µM	1120 nM	2.95 µM	Activity [11]: 13.1%; Activity [12]: 51.9%
Cc1nn2c(/C=N/NC(=N)N)c(-c3ccc(Cl)c([N+](=O)[O-])c3)nc2s1	410	1100 nM	2.63 µM	646 nM	2.82 µM	1480 nM	4.27 µM	1020 nM	6.92 µM	1450 nM	2.95 µM	31%	3310 nM	11.5 µM	29.9%	575 nM	1230 nM	3.63 µM	1230 nM	9.77 µM	Activity [15]: Active; Activity [16]: Active; Activity [17]: Active; Activity [18]: Dose-dependent effect; Activity [19]: Active; TGI [10]: 3.63 µM; Activity [20]: Active; Activity [11]: 16.5%; Activity [12]: 53.6%; Activity [21]: Active
Cc1cn2c(/C=N/NC(=N)N)c(-c3cc(Cl)sc3Cl)nc2s1	750	794 nM	1.48 µM	1020 nM	3.98 µM	1020 nM	2.34 µM	1230 nM	2.63 µM	1050 nM	3.09 µM	7.4%	1100 nM	3.63 µM	35.3%	891 nM	1230 nM	3.02 µM	1120 nM	4.37 µM	TGI [10]: 1.78 µM; Activity [11]: 14.7%; Activity [12]: 50%
COc1cc([N+](=O)[O-])c(OC)cc1-c1nc2sc(Cl)cn2c1/C=N\NC1=NCCN1	485	759 nM	1.15 µM	501 nM	2.95 µM	741 nM	1.86 µM	1820 nM	42.7 µM	1260 nM	3.89 µM	22%	933 nM	4.79 µM	33.1%	2630 nM	1350 nM	3.39 µM	646 nM	2.09 µM	Activity [15]: Active; Activity [16]: Active; Activity [17]: Active; Activity [18]: Dose-dependent effect; Activity [19]: Active; Activity [20]: Active; Activity [11]: 15.1%; Activity [12]: 51.9%; Activity [21]: Active
Cc1cn2c(/C=N/NC3=NCCN3)c(-c3ccc(Cl)c([N+](=O)[O-])c3)nc2s1	780	1150 nM	2.95 µM	1200 nM	10 µM	1410 nM	3.39 µM	1820 nM	7.59 µM	977 nM	2.4 µM	11.9%	1550 nM	6.03 µM	31.3%	676 nM	1450 nM	3.72 µM	1070 nM	4.27 µM	TGI [10]: 6.17 µM; Activity [11]: 15%; Activity [12]: 53.7%
CC(/C=N/NC(=N)N)=N\NC(=N)N [MITOGUAZONE]		100000 nM	1580 µM	12600 nM	501 µM	15800 nM	316 µM	15800 nM	316 µM	39800 nM	316 µM		25100 nM	316 µM		7940 nM	20000 nM	501 µM	20000 nM	251 µM	Activity [22]: 43.6%; Activity [23]: 15.5%; Activity [24]: 702; TGI [10]: 631 µM; Activity [25]: 5.2%; Activity [26]: 40.9%
